According to ChEMBL document CHEMBL1156877, “Discovery of 6-benzyloxyquinolines as c-Met selective kinase inhibitors” (Bioorg Med Chem Lett, 2010):
≈ marks a conversion by molar mass, not a printed value.

Columns and labels:
[1] = system: CWR22R; assay: Cytotoxicity against human 22Rv1 cells after 96 hrs by WST8 assay; conditions: 22Rv1, 96 h
[2] = system: CAPAN-1; assay: Cytotoxicity against human Capan1 cells after 96 hrs by WST8 assay; conditions: CAPAN-1, 96 h
[3] = Solubility in fasted state simulated intestinal fluid; format: physicochemical
[4] = molecular target: Hepatocyte growth factor receptor (Homo sapiens, UniProt P08581); assay: Inhibition of recombinant c-Met by TR-FRET assay
Chain of Hepatocyte growth factor receptor (P08581 whole entry): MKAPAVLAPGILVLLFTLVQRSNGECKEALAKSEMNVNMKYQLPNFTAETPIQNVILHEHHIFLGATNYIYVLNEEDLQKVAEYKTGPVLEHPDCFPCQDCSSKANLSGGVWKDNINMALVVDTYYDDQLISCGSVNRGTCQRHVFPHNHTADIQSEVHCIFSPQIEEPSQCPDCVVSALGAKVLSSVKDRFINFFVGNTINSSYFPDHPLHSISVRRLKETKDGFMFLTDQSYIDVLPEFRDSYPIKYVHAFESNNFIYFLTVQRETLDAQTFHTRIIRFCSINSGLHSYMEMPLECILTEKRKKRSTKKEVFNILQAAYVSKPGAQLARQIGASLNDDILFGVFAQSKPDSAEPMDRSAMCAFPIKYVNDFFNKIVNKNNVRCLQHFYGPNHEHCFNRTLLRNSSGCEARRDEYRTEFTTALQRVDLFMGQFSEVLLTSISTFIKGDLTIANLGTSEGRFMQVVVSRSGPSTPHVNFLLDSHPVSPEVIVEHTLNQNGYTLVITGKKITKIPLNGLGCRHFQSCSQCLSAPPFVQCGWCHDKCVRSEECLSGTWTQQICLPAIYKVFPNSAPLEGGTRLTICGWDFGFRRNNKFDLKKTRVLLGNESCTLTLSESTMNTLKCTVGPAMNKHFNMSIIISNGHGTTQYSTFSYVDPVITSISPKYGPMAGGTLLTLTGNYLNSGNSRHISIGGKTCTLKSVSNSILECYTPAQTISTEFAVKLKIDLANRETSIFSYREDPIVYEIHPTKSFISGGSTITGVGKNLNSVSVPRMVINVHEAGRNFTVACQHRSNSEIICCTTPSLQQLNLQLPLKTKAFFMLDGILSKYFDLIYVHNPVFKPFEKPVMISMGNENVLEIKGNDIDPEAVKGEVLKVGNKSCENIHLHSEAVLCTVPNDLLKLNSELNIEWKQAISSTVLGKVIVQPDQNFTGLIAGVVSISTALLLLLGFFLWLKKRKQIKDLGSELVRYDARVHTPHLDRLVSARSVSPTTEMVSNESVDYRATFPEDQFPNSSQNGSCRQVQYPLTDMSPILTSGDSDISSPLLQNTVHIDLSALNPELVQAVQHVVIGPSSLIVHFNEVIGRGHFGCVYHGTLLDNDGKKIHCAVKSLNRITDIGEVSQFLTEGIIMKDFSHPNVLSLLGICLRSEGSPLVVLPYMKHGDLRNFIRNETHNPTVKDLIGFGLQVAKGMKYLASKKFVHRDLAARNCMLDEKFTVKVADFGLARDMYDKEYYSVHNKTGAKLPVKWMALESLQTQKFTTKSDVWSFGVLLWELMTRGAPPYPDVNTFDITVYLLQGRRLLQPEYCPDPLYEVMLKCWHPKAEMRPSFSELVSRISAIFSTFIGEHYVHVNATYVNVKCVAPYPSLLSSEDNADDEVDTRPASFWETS

[5] = system: MCF7; assay: Cytotoxicity against human MCF7 cells after 96 hrs by WST8 assay; conditions: MCF7, 96 h
[6] = molecular target: Insulin receptor (Homo sapiens, UniProt P06213); assay: Inhibition of recombinant InsR by TR-FRET assay
[7] = molecular target: Cyclin-dependent kinase 2 (Homo sapiens, UniProt P24941); assay: Inhibition of recombinant CDK2 by IMAP assay
Summary of the method: (§1)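 Recombinant enzyme mixed with test compound and substrate peptide/ATP solution, incubated 90 min at 30 °C; enzyme quantity, ATP, substrate and cation set per kinase. IMAP reagent then added for 5 min at room temperature, and peptide phosphorylation quantified by fluorescence polarization.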

[8] = molecular target: Fibroblast growth factor receptor 2 (Homo sapiens, UniProt P21802); assay: Inhibition of recombinant FGFR2 by TR-FRET assay
Chain of Fibroblast growth factor receptor 2 (P21802 whole entry): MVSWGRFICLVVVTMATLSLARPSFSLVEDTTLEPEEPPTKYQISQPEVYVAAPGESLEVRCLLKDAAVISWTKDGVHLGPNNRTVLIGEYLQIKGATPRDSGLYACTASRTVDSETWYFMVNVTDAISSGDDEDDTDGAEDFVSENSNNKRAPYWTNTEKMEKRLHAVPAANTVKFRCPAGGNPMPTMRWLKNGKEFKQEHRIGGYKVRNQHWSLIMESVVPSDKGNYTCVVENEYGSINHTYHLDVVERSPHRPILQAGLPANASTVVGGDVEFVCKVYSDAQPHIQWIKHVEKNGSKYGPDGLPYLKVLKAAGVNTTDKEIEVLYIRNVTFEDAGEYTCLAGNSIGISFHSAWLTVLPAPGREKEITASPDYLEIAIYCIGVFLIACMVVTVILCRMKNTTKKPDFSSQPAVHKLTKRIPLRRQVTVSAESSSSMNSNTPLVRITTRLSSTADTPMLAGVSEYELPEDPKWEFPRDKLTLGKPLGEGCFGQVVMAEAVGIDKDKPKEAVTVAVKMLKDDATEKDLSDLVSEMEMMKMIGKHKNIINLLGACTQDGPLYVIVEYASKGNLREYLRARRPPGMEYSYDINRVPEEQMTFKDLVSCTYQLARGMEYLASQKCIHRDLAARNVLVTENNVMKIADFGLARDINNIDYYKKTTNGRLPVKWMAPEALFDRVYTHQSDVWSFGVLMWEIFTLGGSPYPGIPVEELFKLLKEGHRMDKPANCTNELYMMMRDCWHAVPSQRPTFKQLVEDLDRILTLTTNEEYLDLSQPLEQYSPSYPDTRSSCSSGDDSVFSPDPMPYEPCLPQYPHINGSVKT
Summary of the method: (§2)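 Recombinant tyrosine kinase incubated with test compound and substrate peptide/ATP for 90 min at 30 °C; enzyme amount, ATP level, substrate and cation vary by kinase. Reaction stopped, then TR-FRET reagent with europium-labelled anti-phospho-substrate antibody added for 5 min at room temperature; substrate phosphorylation read as time-resolved fluorescence.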

[9] = molecular target: T1, Protein kinase C beta type (Homo sapiens, UniProt P05771); assay: Inhibition of recombinant PKCbeta1 by IMAP assay; summary of the method: as §1
T1 sequence (P05771 whole entry): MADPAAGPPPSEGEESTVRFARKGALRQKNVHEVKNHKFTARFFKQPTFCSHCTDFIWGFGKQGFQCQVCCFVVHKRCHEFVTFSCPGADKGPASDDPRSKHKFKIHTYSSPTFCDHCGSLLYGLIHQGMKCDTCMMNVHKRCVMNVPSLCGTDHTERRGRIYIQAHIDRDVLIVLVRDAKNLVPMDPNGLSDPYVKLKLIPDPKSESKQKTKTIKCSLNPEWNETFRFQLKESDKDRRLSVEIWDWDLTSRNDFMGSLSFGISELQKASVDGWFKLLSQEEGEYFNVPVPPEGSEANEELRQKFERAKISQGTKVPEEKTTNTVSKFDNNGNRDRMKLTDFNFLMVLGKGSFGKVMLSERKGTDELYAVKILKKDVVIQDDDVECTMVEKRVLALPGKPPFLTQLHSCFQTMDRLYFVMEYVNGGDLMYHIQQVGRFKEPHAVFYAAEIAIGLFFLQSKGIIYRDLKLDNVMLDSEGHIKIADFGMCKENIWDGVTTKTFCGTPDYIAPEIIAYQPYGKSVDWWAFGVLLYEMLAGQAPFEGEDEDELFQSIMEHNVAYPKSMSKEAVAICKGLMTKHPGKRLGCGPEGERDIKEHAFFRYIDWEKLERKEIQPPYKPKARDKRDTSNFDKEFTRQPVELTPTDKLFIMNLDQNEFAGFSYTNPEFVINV

[10] = system: A549; assay: Cytotoxicity against human A549 cells after 96 hrs by WST8 assay; conditions: A549, 96 h
[11] = molecular target: Macrophage-stimulating protein receptor (Homo sapiens, UniProt Q04912); assay: Inhibition of recombinant RON by TR-FRET assay; summary of the method: as §2
[12] = molecular target: T2, Tyrosine-protein kinase receptor UFO (Homo sapiens, UniProt P30530); assay: Inhibition of recombinant AXL by TR-FRET assay; summary of the method: as §2
T2 sequence (P30530 whole entry): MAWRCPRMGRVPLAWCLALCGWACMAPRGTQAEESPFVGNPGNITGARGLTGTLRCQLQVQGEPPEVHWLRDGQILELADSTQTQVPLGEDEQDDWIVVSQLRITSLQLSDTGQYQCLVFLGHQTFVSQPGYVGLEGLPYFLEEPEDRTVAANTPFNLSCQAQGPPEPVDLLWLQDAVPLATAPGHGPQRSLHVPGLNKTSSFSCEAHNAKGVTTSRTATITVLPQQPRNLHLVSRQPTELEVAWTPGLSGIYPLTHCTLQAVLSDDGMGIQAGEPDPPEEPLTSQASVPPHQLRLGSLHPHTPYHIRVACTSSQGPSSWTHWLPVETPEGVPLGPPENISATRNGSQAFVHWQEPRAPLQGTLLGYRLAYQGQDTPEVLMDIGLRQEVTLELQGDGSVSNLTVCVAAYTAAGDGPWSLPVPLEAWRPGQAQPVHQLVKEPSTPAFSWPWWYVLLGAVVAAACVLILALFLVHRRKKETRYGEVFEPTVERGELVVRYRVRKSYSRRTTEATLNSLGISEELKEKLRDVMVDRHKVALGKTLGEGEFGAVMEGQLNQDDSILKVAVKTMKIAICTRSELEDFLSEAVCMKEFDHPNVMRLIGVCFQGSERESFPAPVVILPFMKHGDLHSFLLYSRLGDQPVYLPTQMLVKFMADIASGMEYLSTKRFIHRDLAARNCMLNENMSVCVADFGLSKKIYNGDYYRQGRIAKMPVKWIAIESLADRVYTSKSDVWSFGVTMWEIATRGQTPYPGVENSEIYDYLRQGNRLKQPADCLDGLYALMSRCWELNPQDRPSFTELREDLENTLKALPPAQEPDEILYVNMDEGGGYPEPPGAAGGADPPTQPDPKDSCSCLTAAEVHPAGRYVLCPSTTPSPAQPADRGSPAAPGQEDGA

[13] = system: MKN-28; assay: Cytotoxicity against human MKN28 cells after 96 hrs by WST8 assay; conditions: MKN-28, 96 h
[14] = system: MKN-45; assay: Cytotoxicity against human MKN45 cells after 96 hrs by WST8 assay; format: functional, cell-based; conditions: MKN-45, 96 h
Summary of the method: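 Tumour cells exposed to a range of compound concentrations for 96 h; cytotoxicity read with WST-8 cell counting kit.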

[15] = Inhibition of recombinant PKA by IMAP assay; summary of the method: as §1
[16] = molecular target: Leukocyte tyrosine kinase receptor (Homo sapiens, UniProt P29376); assay: Inhibition of recombinant LTK by TR-FRET assay; summary of the method: as §2
[17] = molecular target: T1, Protein kinase C beta type; assay: Inhibition of recombinant PKCbeta2 by IMAP assay; summary of the method: as §1
[18] = molecular target: Tyrosine-protein kinase Yes (Homo sapiens, UniProt P07947); assay: Inhibition of recombinant YES by TR-FRET assay; summary of the method: as §2
Chain of Tyrosine-protein kinase Yes (P07947 whole entry): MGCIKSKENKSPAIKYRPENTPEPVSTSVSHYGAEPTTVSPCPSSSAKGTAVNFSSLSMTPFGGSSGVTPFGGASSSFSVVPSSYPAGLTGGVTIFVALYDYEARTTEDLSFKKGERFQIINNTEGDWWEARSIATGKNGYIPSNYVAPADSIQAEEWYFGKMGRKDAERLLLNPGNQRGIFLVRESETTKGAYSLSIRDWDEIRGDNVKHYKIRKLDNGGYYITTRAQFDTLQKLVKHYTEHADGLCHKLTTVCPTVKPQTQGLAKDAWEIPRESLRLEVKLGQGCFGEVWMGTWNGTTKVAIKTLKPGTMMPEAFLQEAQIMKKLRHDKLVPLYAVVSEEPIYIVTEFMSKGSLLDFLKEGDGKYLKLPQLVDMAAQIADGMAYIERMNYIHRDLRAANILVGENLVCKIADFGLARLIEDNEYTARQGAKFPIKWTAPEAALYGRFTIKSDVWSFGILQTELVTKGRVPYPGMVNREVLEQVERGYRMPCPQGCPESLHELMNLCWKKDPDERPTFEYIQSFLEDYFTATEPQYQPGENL

[19] = system: HUVEC; assay: Inhibition of ECGS-induced proliferation of HUVEC after 96 hrs by WST8 assay; conditions: Homo sapiens
[20] = system: NCI-H460; assay: Cytotoxicity against human NCI-H460 cells after 96 hrs by WST8 assay; conditions: NCI-H460, 96 h
[21] = system: HUVEC; assay: Inhibition of VEGF-induced proliferation of HUVEC after 96 hrs by WST8 assay; conditions: Homo sapiens
[22] = system: NCI-N87; assay: Cytotoxicity against human NCI-N87 cells after 96 hrs by WST8 assay; conditions: NCI-N87, 96 h
[23] = system: MDA-MB-231; assay: Cytotoxicity against human MDA-MB-231 cells after 96 hrs by WST8 assay; conditions: MDA-MB-231, 96 h
[24] = system: PC-3; assay: Cytotoxicity against human PC3 cells after 96 hrs by WST8 assay; conditions: PC-3, 96 h
[25] = molecular target: Insulin-like growth factor 1 receptor (Homo sapiens, UniProt P08069); assay: Inhibition of recombinant IGF1R by TR-FRET assay; summary of the method: as §2
Chain of Insulin-like growth factor 1 receptor (P08069 31-736 limits assumed): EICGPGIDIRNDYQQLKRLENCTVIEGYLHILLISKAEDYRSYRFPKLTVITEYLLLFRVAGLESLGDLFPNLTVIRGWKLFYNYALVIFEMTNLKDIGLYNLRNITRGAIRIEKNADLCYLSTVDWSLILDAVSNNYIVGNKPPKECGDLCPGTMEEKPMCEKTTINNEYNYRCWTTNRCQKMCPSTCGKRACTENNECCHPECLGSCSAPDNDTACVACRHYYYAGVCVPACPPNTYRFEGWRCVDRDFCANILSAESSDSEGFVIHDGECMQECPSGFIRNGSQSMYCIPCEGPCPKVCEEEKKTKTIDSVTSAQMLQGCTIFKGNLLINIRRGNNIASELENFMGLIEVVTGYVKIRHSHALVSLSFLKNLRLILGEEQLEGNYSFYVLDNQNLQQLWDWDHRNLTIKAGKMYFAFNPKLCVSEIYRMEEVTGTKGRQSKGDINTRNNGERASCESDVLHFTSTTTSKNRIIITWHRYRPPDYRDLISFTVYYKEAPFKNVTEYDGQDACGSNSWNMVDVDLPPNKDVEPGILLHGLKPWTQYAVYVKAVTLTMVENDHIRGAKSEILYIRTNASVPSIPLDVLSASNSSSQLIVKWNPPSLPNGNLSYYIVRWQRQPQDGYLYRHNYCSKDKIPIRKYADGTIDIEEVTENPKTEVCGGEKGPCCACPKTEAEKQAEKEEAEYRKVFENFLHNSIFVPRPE
Chain of Insulin-like growth factor 1 receptor (P08069 741-1367 limits assumed): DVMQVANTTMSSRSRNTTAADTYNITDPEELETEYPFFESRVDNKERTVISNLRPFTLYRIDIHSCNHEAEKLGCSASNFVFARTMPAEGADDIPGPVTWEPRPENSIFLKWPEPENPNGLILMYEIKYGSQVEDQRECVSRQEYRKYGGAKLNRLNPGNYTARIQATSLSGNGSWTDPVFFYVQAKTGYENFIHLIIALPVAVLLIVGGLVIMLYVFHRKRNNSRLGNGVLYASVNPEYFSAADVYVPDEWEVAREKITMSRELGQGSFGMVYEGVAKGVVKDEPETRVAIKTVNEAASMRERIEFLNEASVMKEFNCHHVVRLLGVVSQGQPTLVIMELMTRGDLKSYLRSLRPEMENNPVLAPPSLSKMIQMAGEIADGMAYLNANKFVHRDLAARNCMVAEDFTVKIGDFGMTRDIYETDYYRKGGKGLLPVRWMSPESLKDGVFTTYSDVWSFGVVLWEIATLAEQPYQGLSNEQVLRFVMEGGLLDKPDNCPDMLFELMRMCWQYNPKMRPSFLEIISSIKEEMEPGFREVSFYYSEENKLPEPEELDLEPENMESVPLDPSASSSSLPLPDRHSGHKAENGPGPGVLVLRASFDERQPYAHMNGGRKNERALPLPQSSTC

[26] = molecular target: T3, Aurora kinase A (Homo sapiens, UniProt O14965); assay: Inhibition of recombinant Aurora A by IMAP assay; summary of the method: as §1
T3 sequence (O14965 whole entry): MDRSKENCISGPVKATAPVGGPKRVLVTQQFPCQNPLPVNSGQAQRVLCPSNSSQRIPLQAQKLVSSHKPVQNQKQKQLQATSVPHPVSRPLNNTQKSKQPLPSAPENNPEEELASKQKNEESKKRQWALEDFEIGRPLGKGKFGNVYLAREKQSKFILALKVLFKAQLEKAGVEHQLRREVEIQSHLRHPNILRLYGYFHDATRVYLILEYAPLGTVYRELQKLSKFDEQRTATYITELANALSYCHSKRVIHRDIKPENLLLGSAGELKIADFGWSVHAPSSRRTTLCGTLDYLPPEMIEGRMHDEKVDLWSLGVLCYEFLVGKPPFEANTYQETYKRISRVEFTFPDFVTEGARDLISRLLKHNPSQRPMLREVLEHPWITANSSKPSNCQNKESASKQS

[27] = system: COLO 205; assay: Cytotoxicity against human COLO205 cells after 96 hrs by WST8 assay; conditions: COLO 205, 96 h

Structure (SMILES): C[C@@H](Oc1ccc2ncc(C3CC3C(N)=O)cc2c1)c1c(Cl)ccc(F)c1Cl (some centres not stated)
- IC50 [1]: > 1 µM
- IC50 [2]: > 1 µM
- solubility [3]: 345 µg/mL (≈ 823 µM)
- IC50 [4]: 0.0093 µM
- IC50 [5]: > 1 µM
- IC50 [6]: > 50 µM
- IC50 [7]: > 50 µM
- IC50 [8]: 12 µM
- IC50 [9]: > 50 µM
- IC50 [10]: > 1 µM
- IC50 [11]: 0.23 µM
- IC50 [12]: 0.43 µM
- IC50 [13]: > 1 µM
- IC50 [14]: 0.093 µM
- IC50 [15]: > 50 µM
- IC50 [16]: 10 µM
- IC50 [17]: > 50 µM
- IC50 [18]: > 50 µM
- IC50 [19]: 9.9 µM
- IC50 [20]: > 1 µM
- IC50 [21]: 6.7 µM
- IC50 [22]: > 1 µM
- IC50 [23]: > 1 µM
- IC50 [24]: > 1 µM
- IC50 [25]: 27 µM
- IC50 [26]: 22 µM
- IC50 [27]: > 1 µM
